In general, CC50 refers to the concentration at which the toxic effect on the cells reaches its halfway point. What is called ED50 is the dose that gives a 50% effect, or the effect in half of the subjects.

Among the data in ChEMBL document CHEMBL1156797, “Synthesis and antiplasmodial activity of new indolone N-oxide derivatives” (J Med Chem, 2010) are CC50, ED50 and Activity values, retold here.

Data set [1] can be described thus: Cytotoxicity against human MCF7 cells after 48 hrs by MTT assay. It counts as cell-based.
A short description of data set [2]: Cytotoxicity against human KB cells after 72 hrs by alamar blue assay. It counts as cell-based. A digest of the protocol: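 KB cells were seeded at 4×10^4 cells/mL in RPMI 1640 with 10% heat-inactivated FCS and left 24 h at 37 °C, 5% CO2. A dilution series was added in triplicate for 72 h, then AlamarBlue for 2–4 h. Fluorescence was read at ex 530/em 585 nm, with podophyllotoxin as positive control and values from curve fitting.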
A general note: Alamar Blue is a resazurin reagent that responds to reducing activity.

The test system of data set [3] is Plasmodium berghei. As to the kind of experiment: Antimalarial activity against Plasmodium berghei NK65 infected Swiss mice (Mus musculus) assessed as reduction in parasitemia treated intraperitoneally for 3 days measured on day 4. The conditions noted are these: NK65, ip.
Data set [4] has as its system Plasmodium berghei. As to the kind of experiment: Antimalarial activity against Plasmodium berghei NK65 infected Swiss mice (Mus musculus) assessed as reduction in parasitemia at 10 mg/kg, intraperitoneally after 3 days measured on day 4. Also noted: scale not given: the % may be the effect or the level left. The conditions noted are these: route intraperitoneal.

With `CCN(CC)CCCC(C)Nc1ccnc2cc(Cl)ccc12` (centres undefined) [CHLOROQUINE], the CC50 at 48 h in data set [1] is 19.4 µM. Besides, it took 44 µM to reach half-maximal cytotoxicity in data set [2] (CC50 at 72 h). The ED50 in the data set on Plasmodium berghei [3] is 3 mg/kg. In the data set on Plasmodium berghei [4], the Activity was 100%.
